Source: PubChem
A selection: hits, their analogues and other compounds. The true share with any hit is near 1.6%.
VIM-2 inhibitor: blocks Pseudomonas aeruginosa VIM-2 metallo-beta-lactamase; purified VIM-2, nitrocefin hydrolysis, epi-absorbance fluorescence; inhibition, % at 5.6 µM; hit rate 0.89% among 290,000;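 active = inhibition above the mean of all tested compounds plus 3 SD, cutoff set per screening run, cut at about 7.5% in these data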;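 note: red hydrolysis product quenches plate fluorescence so inhibitors raise well fluorescence; 0% = enzyme with DMSO and 100% = DMSO without enzyme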
IMP-1 inh-1: blocks Pseudomonas aeruginosa IMP-1 metallo-beta-lactamase | purified IMP-1, nitrocefin hydrolysis, epi-absorbance fluorescence | hit rate 0.45% among 290,000 | inhibition, % at 5.6 µM | AID 1556;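 active = inhibition above the mean plus 3 SD of all compounds in the same screening run, cut at about 4.5% in these data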;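 note: 0% = IMP-1 with DMSO and 100% = DMSO wells lacking enzyme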
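System: purified IMP-1; amount: IMP-1 0.2 nM before substrate addition; compound: single dose, 5.6 µM; times: 25 °C, 15 min preincubation, 25 min reaction; signal: Epi-absorbance via hydrolysed-nitrocefin quenching of white-plate fluorescence, 480/530 nm, EDTA stop; benchmarks: DMSO with and without IMP-1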
HCV core dimer: blocks dimerization of HCV core protein; TR-FRET GST/Flag-core106 dimerization, 1536-well; inhibition, % at 5 µM; AID 1899; hit rate 0.33% among 300,000;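 active = inhibition above the mean of all tested compounds plus 3 SD, set per screening campaign, cut at about 45% in these data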
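Material: Tagged HCV core106 pair (GST and Flag) | Amount: GST-core106 13.5 nM, Flag-core106 17 nM | Medium: KF-containing HEPES buffer, pH 7.45, DTT, CHAPS, BSA | Reagent: Eu donor and XL665 acceptor anti-tag antibodies | Schedule: 4 h at 22.5 °C | Technique: Time-resolved FRET, ex 340 nm, em 617 and 671 nm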
DNA FID counter: displaces DNA intercalator in HCV helicase counter-screen; DNA fluorescent intercalator displacement, fluorescence; AID 1845; hit rate 0.17% among 290,000; inhibition, % at 7.9 µM; in the data active = inhibition above about 37%;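 note: 0% = vehicle and 100% = reference compound; higher means more ethidium bromide displaced from hairpin DNA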
IMP-1 inh-2: IMP-1 inhibition, counter-screen for VIM-2 inhibitors; shares compounds with VIM-2 inhibitor; purified IMP-1, nitrocefin hydrolysis, epi-absorbance fluorescence; inhibition, % at 5.6 µM; 1,300 tested, under 10 active; AID 1856; call rule not given here;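 note: 0% = enzyme with vehicle and 100% = vehicle without enzyme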
VIM-2 FRET ctr: VIM-2 FRET inhibition, artifact counter-screen. shares compounds with VIM-2 inhibitor. purified VIM-2, CCF2 FRET substrate hydrolysis. inhibition, % at 5.6 µM. hit rate 23% among 1,300;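 active = inhibition above the mean of all tested compounds plus 3 SD, cut at about 19% in these data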;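 note: 0% = VIM-2 plus DMSO and 100% = no enzyme wells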
TEM-1 inh: selectivity counter-screen for VIM-2 inhibitors: E. coli TEM-1 inhibitors | shares compounds with VIM-2 inhibitor | Purified TEM-1, nitrocefin hydrolysis, epi-absorbance fluorescence | inhibition, % at 5.6 µM | hit rate 3% among 1,300;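 active = inhibition above that campaign's mean inhibition plus 3 SD, cut at about 0.46% in these data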;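 note: 0% = TEM-1 with DMSO and 100% = TEM-1 with 100 µM potassium clavulanate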
Target sequence (P62593 whole entry, looked up): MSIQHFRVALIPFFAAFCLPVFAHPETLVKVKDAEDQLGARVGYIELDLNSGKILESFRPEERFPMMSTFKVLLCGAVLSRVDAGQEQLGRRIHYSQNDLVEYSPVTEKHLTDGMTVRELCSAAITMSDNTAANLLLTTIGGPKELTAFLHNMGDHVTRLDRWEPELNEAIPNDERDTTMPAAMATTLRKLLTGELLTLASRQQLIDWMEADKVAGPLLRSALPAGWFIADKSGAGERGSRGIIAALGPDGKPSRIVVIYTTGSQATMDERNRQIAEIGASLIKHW
VIM-2 inh conf: confirmation of P. aeruginosa VIM-2 metallo-beta-lactamase inhibitors; inhibition, % at 5.6 µM; shares compounds with VIM-2 inhibitor; purified VIM-2, nitrocefin hydrolysis, epi-absorbance; hit rate 96% among 1,300; AID 2187;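 active = inhibition of the VIM-2 beta-lactamase enzyme above about 11% from the earlier first-round screen, limit read from the data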;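 note: 0% = VIM-2 with DMSO and 100% = buffer wells without enzyme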
Active calls of the source: *.

What do the screens show for `NC(=O)c1ccccc1N1CCCCC1`?
VIM-2 inhibitor: -2; IMP-1 inh-1: -3; HCV core dimer: -5; DNA FID counter: -5

What do the screens show for `Cc1c(C)c2ccc(OCC(=O)NCCCn3ccnc3)cc2oc1=O`?
VIM-2 inhibitor: 21*; IMP-1 inh-1: 0; HCV core dimer: -10; DNA FID counter: 14; IMP-1 inh-2: -4; VIM-2 FRET ctr: -1; TEM-1 inh: -6; VIM-2 inh conf: 32*

How did Cc1cc(C)n2c(Br)c(CSc3nc4ccccc4s3)nc2n1 do in these assays?
VIM-2 inhibitor: 23*; IMP-1 inh-1: -2; HCV core dimer: 29; DNA FID counter: -22; IMP-1 inh-2: -3; VIM-2 FRET ctr: 69*; TEM-1 inh: -6; VIM-2 inh conf: 47*

Results for Cc1ccc(Nc2c3c(nc4ncnn24)CCC3)cc1 ?
VIM-2 inhibitor: 17*; IMP-1 inh-1: -1; HCV core dimer: 0; DNA FID counter: -16; IMP-1 inh-2: -3; VIM-2 FRET ctr: 1; TEM-1 inh: -5; VIM-2 inh conf: 24*

What do the screens show for `COc1ccc(C(=O)NC(C)c2ccc(-n3ccnc3)cc2)c(OC)c1OC` (configuration not stated)?
VIM-2 inhibitor: 30*; IMP-1 inh-1: -2; HCV core dimer: -5; DNA FID counter: -29; IMP-1 inh-2: -4; VIM-2 FRET ctr: -6; TEM-1 inh: -7; VIM-2 inh conf: 40*

Results for O=C(O)C(Cc1c[nH]c2ccccc12)NS(=O)(=O)c1ccccc1 (configuration not stated) ?
VIM-2 inhibitor: -3; IMP-1 inh-1: -1; HCV core dimer: 5; DNA FID counter: -1

What do the screens show for `Clc1ccc(C2=C3CCCCn4c(-c5ccccc5)c[n+](c43)C2)cc1`?
VIM-2 inhibitor: 18*; IMP-1 inh-1: -4; HCV core dimer: 8; DNA FID counter: -12; IMP-1 inh-2: -5; VIM-2 FRET ctr: -2; TEM-1 inh: -8; VIM-2 inh conf: 5

Results for O=C(CSc1nc2c(c(=O)n1-c1ccc(F)cc1)SCC2)Nc1ccc2c(c1)OCO2 ?
VIM-2 inhibitor: 0; IMP-1 inh-1: -2; HCV core dimer: 8; DNA FID counter: -11

How did Cn1c(N)c(C(=O)COC(=O)c2cc(C3CC3)nc3ccccc23)c(=O)n(C)c1=O do in these assays?
VIM-2 inhibitor: 13*; IMP-1 inh-1: -3; HCV core dimer: -11; DNA FID counter: -9; IMP-1 inh-2: -2; VIM-2 FRET ctr: 9; TEM-1 inh: -7; VIM-2 inh conf: 63*

What do the screens show for `CCCN1CCN(CCCNC(=O)c2cc3c(=O)[nH]c4ccc(C)cc4c3s2)CC1`?
VIM-2 inhibitor: 6; IMP-1 inh-1: -4; HCV core dimer: 0; DNA FID counter: 4

How did COc1ccc(NC(=O)O/N=C/c2ccncc2)cc1 do in these assays?
VIM-2 inhibitor: -2; IMP-1 inh-1: -4; HCV core dimer: 10; DNA FID counter: 3

How did COc1ccccc1Cn1c(-c2ccco2)nc2nc3ccccc3nc21 do in these assays?
VIM-2 inhibitor: -1; IMP-1 inh-1: -2; HCV core dimer: 8; DNA FID counter: -14

Results for CN1CCN(S(=O)(=O)c2ccc(NC(=O)Cc3cccs3)cc2)CC1 ?
VIM-2 inhibitor: -5; IMP-1 inh-1: -5; HCV core dimer: 7; DNA FID counter: 12

What do the screens show for `C=CCn1c(SCC(=O)N2CCN(CCO)CC2)nc2sc3c(c2c1=O)CCC3`?
VIM-2 inhibitor: 50*; IMP-1 inh-1: 0; HCV core dimer: 1; DNA FID counter: -13; IMP-1 inh-2: -3; VIM-2 FRET ctr: 1; TEM-1 inh: -9; VIM-2 inh conf: 64*

What do the screens show for `COc1ccccc1Sc1ccccc1/C=N/NC(N)=O`?
VIM-2 inhibitor: -3; IMP-1 inh-1: -4; HCV core dimer: 2; DNA FID counter: -11

What do the screens show for `O=[N+]([O-])c1ccc(N2CCN(c3nc(-c4ccc(Cl)cc4)cs3)CC2)cc1`?
VIM-2 inhibitor: -3; IMP-1 inh-1: -7; HCV core dimer: 14; DNA FID counter: -3
